Values joined by “and” are separate entries in the source; they are usually repeats but may differ in a detail not shown here. Equal values may be shown once.
Key:
[1] = system: Fibroblast; experiment: Multiplex assay against human fibroblast; type: toxicity, cell-based; settings: number of replicates 2
Procedure, shortened: (§1)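 Cells stained live at seeding with Hoechst33342, BioTracker Green Microtubule Cytoskeleton Dye, MitoTracker Red and Annexin V Alexa Fluor 680 were imaged on a CQ1 microscope at 37°C and 5% CO2 after compound addition. Their classification by CellPathfinder machine-learning gating ran from Hoechst high-intensity objects versus normal cells, to healthy, pyknosed or fragmented nuclei among normal cells, to mitotic or apoptotic among pyknosed cells. Tubulin, mitochondrial-mass and membrane-permeability phenotypes are per cents of healthy-nucleus cells.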

[2] = system: U2OS; experiment: Multiplex assay against U2OS; type: toxicity, cell-based; settings: human, number of replicates 2; procedure, shortened: as §1
[3] = 24 h, 1 µM, compound concentration 1 uM
[4] = 24 h, 10 µM, compound concentration 10 uM
[5] = 48 h, 1 µM, compound concentration 1 uM
[6] = 48 h, 10 µM, compound concentration 10 uM
[7] = 12 h, 1 µM, compound concentration 1 uM
[8] = 12 h, 10 µM, compound concentration 10 uM

With COc1cc(N2CCN(C)CC2)ccc1Nc1ncc2c(n1)N(C)c1ccccc1C(=O)N2CC(F)(F)F the “Population Mitotic Cells (%)” value [1, 3] was 25% and 70%, the “Population Normal (%)” value [1, 3] was 99% and 100% and the “Population Pyknosed Nuclei (%)” value [1, 3] was 5% and 8%. For the same compound, the “Population Tubulin-Different-Phenotype (%)” value [1, 3] was 33% and 18%, the “Total Cell Count” value [1, 3] was 241 and 300 and the “Population Apoptotic (%)” value [1, 4] was 62% and 44%. The “Population Fragmented Nuclei (%)” value [1, 4] was 41% and 15%, the “Population Healthy Nuclei (%)” value [1, 4] was 47% and 69% and the “Population Hoechst High Intensity Objects (%)” value [1, 4] was 5% and 0%. For the same compound, the “Population Membrane Permeable-Phenotype (%)” value [1, 4] was 2%, the “Population Mitochondria Different-Phenotype (%)” value [1, 4] was 27% and 34% and the “Population Mitotic Cells (%)” value [1, 4] was 37% and 55%. The “Population Normal (%)” value [1, 4] was 94% and 100%, the “Population Pyknosed Nuclei (%)” value [1, 4] was 10% and 15% and the “Population Tubulin-Different-Phenotype (%)” value [1, 4] was 69% and 78%. For the same compound, the “Total Cell Count” value [1, 4] was 294 and 218, the “Population Apoptotic (%)” value [1, 5] was 70% and 45% and the “Population Fragmented Nuclei (%)” value [1, 5] was 23% and 16%. For the same compound, the “Population Healthy Nuclei (%)” value [1, 5] was 72% and 77%, the “Population Hoechst High Intensity Objects (%)” value [1, 5] was 0% and the “Population Membrane Permeable-Phenotype (%)” value [1, 5] was 2% and 1%. The “Population Mitochondria Different-Phenotype (%)” value [1, 5] was 1%, the “Population Mitotic Cells (%)” value [1, 5] was 30% and 55% and the “Population Normal (%)” value [1, 5] was 100% and 99%. For the same compound, the “Population Pyknosed Nuclei (%)” value [1, 5] was 4% and 6%, the “Population Tubulin-Different-Phenotype (%)” value [1, 5] was 17% and 10% and the “Total Cell Count” value [1, 5] was 249 and 315. For the same compound, the “Population Apoptotic (%)” value [1, 6] was 76% and 79%, the “Population Fragmented Nuclei (%)” value [1, 6] was 42% and 17% and the “Population Healthy Nuclei (%)” value [1, 6] was 50% and 72%. For the same compound, the “Population Hoechst High Intensity Objects (%)” value [1, 6] was 4% and 1%, the “Population Membrane Permeable-Phenotype (%)” value [1, 6] was 0% and 4% and the “Population Mitochondria Different-Phenotype (%)” value [1, 6] was 28% and 18%. The “Population Mitotic Cells (%)” value [1, 6] was 23% and 20%, the “Population Normal (%)” value [1, 6] was 95% and 98% and the “Population Pyknosed Nuclei (%)” value [1, 6] was 7% and 10%. For the same compound, the “Population Tubulin-Different-Phenotype (%)” value [1, 6] was 68% and 71%, the “Total Cell Count” value [1, 6] was 288 and 232 and the “Population Apoptotic (%)” value [2, 7] was 80% and 51%. For the same compound, the “Population Fragmented Nuclei (%)” value [2, 7] was 11% and 4%, the “Population Healthy Nuclei (%)” value [2, 7] was 76% and 82% and the “Population Hoechst High Intensity Objects (%)” value [2, 7] was 0%. For the same compound, the “Population Membrane Permeable-Phenotype (%)” value [2, 7] was 3%, the “Population Mitotic Cells (%)” value [2, 7] was 20% and 48% and the “Population Normal (%)” value [2, 7] was 100% and 99%. The “Population Pyknosed Nuclei (%)” value [2, 7] was 11% and 12%, the “Population Tubulin-Different-Phenotype (%)” value [2, 7] was 21% and 22% and the “Population Apoptotic (%)” value [2, 8] was 64% and 53%. For the same compound, the “Population Healthy Nuclei (%)” value [2, 8] was 45% and 78%, the “Population Hoechst High Intensity Objects (%)” value [2, 8] was 0% and the “Population Membrane Permeable-Phenotype (%)” value [2, 8] was 17% and 28%. For the same compound, the “Population Mitochondria Different-Phenotype (%)” value [2, 8] was 58% and 54%, the “Population Mitotic Cells (%)” value [2, 8] was 35% and 46% and the “Population Normal (%)” value [2, 8] was 100%. For the same compound, the “Population Pyknosed Nuclei (%)” value [2, 8] was 37% and 19%, the “Population Tubulin-Different-Phenotype (%)” value [2, 8] was 88% and 85% and the “Population Apoptotic (%)” value [2, 3] was 66% and 68%. The “Population Healthy Nuclei (%)” value [2, 3] was 69% and 83%, the “Population Hoechst High Intensity Objects (%)” value [2, 3] was 0% and the “Population Membrane Permeable-Phenotype (%)” value [2, 3] was 3% and 1%. For the same compound, the “Population Mitochondria Different-Phenotype (%)” value [2, 3] was 18% and 19%, the “Population Mitotic Cells (%)” value [2, 3] was 33% and 31% and the “Population Normal (%)” value [2, 3] was 100% and 99%. The “Population Pyknosed Nuclei (%)” value [2, 3] was 15% and 13%, the “Population Tubulin-Different-Phenotype (%)” value [2, 3] was 11% and 30% and the “Population Apoptotic (%)” value [2, 4] was 73%. The “Population Fragmented Nuclei (%)” value [2, 4] was 15% and 6%, the “Population Healthy Nuclei (%)” value [2, 4] was 39% and 55% and the “Population Hoechst High Intensity Objects (%)” value [2, 4] was 0%. The “Population Membrane Permeable-Phenotype (%)” value [2, 4] was 30% and 44%, the “Population Mitochondria Different-Phenotype (%)” value [2, 4] was 69% and 73% and the “Population Mitotic Cells (%)” value [2, 4] was 26%. For the same compound, the “Population Normal (%)” value [2, 4] was 100%, the “Population Pyknosed Nuclei (%)” value [2, 4] was 45% and 37% and the “Population Tubulin-Different-Phenotype (%)” value [2, 4] was 92% and 95%. The “Population Apoptotic (%)” value [2, 5] was 66% and 72%, the “Population Healthy Nuclei (%)” value [2, 5] was 62% and 84% and the “Population Hoechst High Intensity Objects (%)” value [2, 5] was 0%. For the same compound, the “Population Membrane Permeable-Phenotype (%)” value [2, 5] was 2% and 3%, the “Population Mitochondria Different-Phenotype (%)” value [2, 5] was 2% and 11% and the “Population Mitotic Cells (%)” value [2, 5] was 33% and 27%. For the same compound, the “Population Normal (%)” value [2, 5] was 100% and 99%, the “Population Pyknosed Nuclei (%)” value [2, 5] was 22% and 12% and the “Population Tubulin-Different-Phenotype (%)” value [2, 5] was 29% and 37%. The “Population Apoptotic (%)” value [2, 6] was 83% and 86%, the “Population Fragmented Nuclei (%)” value [2, 6] was 26% and 11% and the “Population Hoechst High Intensity Objects (%)” value [2, 6] was 2% and 0%. For the same compound, the “Population Membrane Permeable-Phenotype (%)” value [2, 6] was 85% and 66%, the “Population Mitochondria Different-Phenotype (%)” value [2, 6] was 71% and 74% and the “Population Mitotic Cells (%)” value [2, 6] was 16% and 13%. The “Population Normal (%)” value [2, 6] was 97% and 99%, the “Population Pyknosed Nuclei (%)” value [2, 6] was 57% and 34% and the “Population Tubulin-Different-Phenotype (%)” value [2, 6] was 100% and 94%.

Source: ChEMBL document CHEMBL5303300, “EUbOPEN Chemogenomics Library - Multiplex” (2023)
